An excerpt weighted towards active compounds, which were near 4.3% of everything screened.
STAT3 activator: STAT3 signaling activation; U3A cells, IL-6 STAT3-luciferase reporter, luminescence; 100% = signal with IL-6 EC80 alone; AID 871; 0.91% of 190,000 active; activation (% of control), % at 5.6 µM;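 active = activation above the screen-wide mean of compound activation plus 3 SD, cut at about 130% in these data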
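Material: STAT1-lacking human U3A cells, STAT3 luciferase reporter | Benchmarks: IL-6-only wells as 100% reference | Probe or stimulus: IL-6 (33 ng/mL) | Timing: Compound 1 h, then IL-6 6 h at 37 °C | Detection: Luminescence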
STAT1 activator: activators of IFN-gamma induced STAT1 signaling. activation (% of control), % at 5.5 µM. 2.6% of 200,000 active. NIH 3T3 STAT1-luciferase reporter, luminescence; 100% = IFN-gamma alone, no compound;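 active = activation above the screen-wide mean activation plus 3 SD, cut at about 130% in these data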
STAT1 blocker: STAT1 signaling inhibition; NIH 3T3 STAT1-luciferase reporter, IFN-gamma, luminescence; inhibition, % at 5.5 µM; 0.35% of 200,000 active; AID 920;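 active = inhibition above a set limit, the mean inhibition across all tested compounds plus 3 SD, cut at about 34% in these data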
STAT3 inh: reduces IL-6 driven STAT3 reporter signal; U3A cells, IL-6 STAT3-luciferase reporter, luminescence; host cell line lacks STAT1; inhibition, % at 5.5 µM; 0.89% of 190,000 active; AID 862;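 active = inhibition above the mean inhibition across all screened compounds plus 3 SD, cut at about 44% in these data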
Large screens that a line does not name were inactive.

COc1ccc(/C=C/c2ccncc2)cc1	STAT1 activator 144
O=C1NC(c2ccc(Cl)cc2)=COc2ccccc21	none
COc1cccc2[nH]c3c(N4CCN(Cc5ccc6c(c5)OCO6)CC4)ncnc3c12	none
O=C(CN1CCCC1)Nc1ccc(NC(=O)Nc2ccccc2)cc1	STAT1 activator 131
CNC(=S)N/N=C/c1ccc(C(C)C)cc1	STAT1 activator 129
CC1CN(C(=O)c2ccc(COc3ccc(C(C)C)cc3)o2)CC(C)O1 (centres undefined)	STAT3 activator 133.0, STAT1 activator 129.1
O=C1C(C=NCCN2CCOCC2)=C(O)c2ccccc21	STAT1 activator 133
CCOC(=O)c1c(C)[nH]c(C(=O)COC(=O)CCSc2ccccc2)c1C	none
O=C(/C=C/c1cccs1)Nc1nccs1	STAT1 activator 133.9
COc1ccccc1NC(=O)Nc1nnc(C(C)C)s1	STAT1 activator 140
CNc1ncc(C(=O)c2ccc(F)cc2)s1	none
COc1ccc(NC(=S)NCCCCCC(=O)C[N+](=O)[O-])cc1	none
CCOC(=O)c1c(-c2ccccc2)cn2c(C)cc(C)nc12	STAT1 activator 138
Cc1cccc(NS(=O)(=O)c2cccs2)n1	none
CC(C)c1ccc(NC(=O)c2n[nH]c(=O)c3ccccc23)cc1	STAT1 activator 133
COc1c(F)c(F)c(C(=O)Nc2ccc(NC(=O)Cc3ccccc3)cc2)c(F)c1F	none
Cc1ccc(-c2nc3ccccc3n2C)o1	STAT1 activator 130
O=C(NCc1ccco1)c1ccc2c(c1)C(=O)c1ccccc1-2	STAT1 activator 133
O=[N+]([O-])c1ccc(Oc2ccc(C(F)(F)F)cn2)cc1	STAT1 activator 142
N/C(=N\OC(=O)CCc1ccccc1)c1ccccc1Cl	STAT1 activator 141
CC1=Nc2ccccc2N=C(NC(=O)c2ccccc2)C1c1ccc(Cl)cc1 (centres undefined)	none
CC(C)(C)c1ccc(NC(=O)COC(=O)c2ccc(NS(=O)(=O)c3ccc(F)c(F)c3)cc2)cc1	none
O=C(CCS(=O)(=O)c1cccs1)Nc1ccc(C(=O)NC2CCN(Cc3ccccc3)CC2)cc1	none
CC(C)Oc1cccc(C(=O)NC2=NCCS2)c1	STAT1 activator 132
O=C(/C=C/c1ccco1)Nc1nc(-c2ccccc2)cs1	STAT1 activator 133
O=C(/C=C/c1ccco1)Nc1nc(-c2ccccn2)cs1	STAT1 activator 129
O=[N+]([O-])c1ccccc1CSc1nc2ccccc2o1	STAT1 activator 140
CCOc1ccc(NC(=O)COc2ccccc2)c([N+](=O)[O-])c1	STAT1 activator 148
CC(C)CN(C(=O)COC(=O)Cc1c[nH]c2ccccc12)C1CCS(=O)(=O)C1 (centres undefined)	STAT3 activator 133.4
COc1ccc(NC(=S)c2ccc(N(C)C)cc2)cc1	STAT1 activator 149
C=CCN(CC=C)C(=O)C(=O)c1ccn(-c2c(C)csc2C(=O)OC)c1	none
CCN(CC)S(=O)(=O)c1ccc(N2CCOCC2)c(NC(=O)CCC2CCCCC2)c1	none
Cc1nc2cc(NC(=O)NCCC3=CCCCC3)ccc2o1	STAT1 activator 132
COc1ccc(/C=C/C(=O)O/N=C(\N)c2ccccc2)cc1OC	STAT1 activator 137
Brc1cccc(OCCCCN2CCCCC2)c1	none
CCn1c(C)nc2cc(C(=O)N/N=C/c3ccccc3C)ccc21	STAT1 activator 143
CC1(C)CC(=O)C2=C(C1)OC1=C(C2)C(=O)CC(C)(C)C1	none
COC(=O)c1ccccc1NC(=O)COc1ccccc1	none
Cc1cccc(C)c1NC(=O)CS(=O)CC(=O)NCC1OCCc2ccccc21 (centres undefined)	none
Cc1cc(C(=O)CSc2nnnn2-c2ccc(Cl)cc2)c(C)n1CC1CCCO1 (centres undefined)	none
Cc1cc(CNC(=O)CC2C(=O)NCCN2CC(C)(C)C)nn1C (centres undefined)	none
COc1ccc2c(=O)c(-c3ccc(OC)c(OC)c3)coc2c1	none (no result: STAT3 activator, STAT3 inh)
Nc1ccc2oc(C3CCCCC3)nc2c1	STAT1 activator 132
CCOC(=O)c1c(C)nc(C)c(C(=O)OCC)c1-c1ccccc1	none
Cc1ccc(C(=O)Cn2cnc3ccccc3c2=O)cc1	STAT1 activator 132.9
CCc1ccc(-c2cn3nc(C)c(C)nc3n2)cc1	STAT1 blocker 85, STAT3 inh 110
Cc1cccc(-c2nnc(-c3ccc(N)cc3)o2)c1	STAT1 activator 147
Cc1ccc(/C=C/C(=O)OCC(=O)NC(C)C)o1	none
CCCC(C)NC1=NCCCCC1 (centres undefined)	none
CCC(CC)NC(=O)c1n[nH]c(=O)c2ccccc12	none
O=C1/C(=C/Nc2ccc3c(c2)OCO3)CCc2ccccc21	STAT1 blocker 59, STAT3 inh 93
CCOc1ccc2nc3sc(C(=O)N4CCN(C)CC4)c(N)c3cc2c1	none
CC(C)C(NC(N)=O)C(=O)NC1CCCCC1 (centres undefined)	none
O=C(NCCc1ccccc1F)C1CCCN1S(=O)(=O)c1ccc2ccccc2c1 (centres undefined)	none
CCSc1ncc(/C=N/Nc2ccc(Cl)cc2)n1C	STAT3 activator 150, STAT1 activator 160
O=C(Nc1ccccc1O)c1ccc(NS(=O)(=O)c2cccc3cccnc23)cc1	none (no result: STAT3 activator, STAT3 inh)
COc1ccc(C(=O)O/N=C(\N)c2ccccc2)c(OC)c1	STAT1 blocker 34, STAT3 inh 76
N#Cc1c(NCCN)nc(NCc2ccccc2)c2c1CCN(Cc1ccccc1)C2	none
CCCOc1ccc2cc(-c3ccccn3)c(=O)oc2c1	STAT1 blocker 39, STAT3 inh 98
O=c1cc(-c2ccc3c(c2)OCCO3)oc2ccc(Cl)cc12	STAT1 activator 141.8
COc1ccc(N=C2NC(=O)S/C2=C\c2ccc(N(C)C)cc2)cc1	STAT1 activator 132
Cc1ccc2c(Cl)c(C(=O)NCCc3ccccc3)sc2c1	STAT1 activator 136
COc1ccc(CCNC(=O)COC(=O)/C=C/c2cc(OC)c(OC)c(OC)c2)cc1OC	none
Clc1ccccc1Cc1noc(CN2CCCCC2CCc2ccccn2)n1 (centres undefined)	none
Cc1ccc(-c2nnc(Nc3ccccc3)o2)cc1	STAT1 blocker 72, STAT3 inh 101
COc1ccc(N/C=C2\CCc3ccccc3C2=O)cc1	STAT1 blocker 76, STAT3 inh 90
Cc1ccc(/C=C/C(=O)Nc2ncc(C)s2)o1	STAT1 activator 147.4
O=C(Oc1ccc2ccccc2c1Cl)N1CCCC1	STAT1 activator 144
Cc1ccc(S(=O)(=O)CCc2ccccn2)cc1	none
CCOc1ccccc1OCC(=O)NNC(=O)Cn1cnc2c1c(=O)n(C)c(=O)n2C	none
Cc1nnc(N(C)C(=O)c2ccc3c(c2)OCO3)s1	none
CN(C)S(=O)(=O)Nc1cc(F)cc(F)c1	none
O=C(/C=C\c1ccccc1)Nc1nccs1	none
Cc1cccc(Nc2ncc3c(n2)CC(C)CC3=O)c1 (centres undefined)	STAT1 activator 135
CCOC(=O)N1CCN(C(=O)c2ccc3c(c2)sc2nc(-c4ccccc4)cn23)CC1	STAT1 activator 145
CCCC(=O)Nc1ccc2oc(-c3ccc(OC)c(Br)c3)nc2c1	none
COc1ccc(-c2csc(N3N=C(C)C(C)C3=O)n2)cc1 (centres undefined)	STAT1 activator 132
CCOC(=O)c1c(C)oc2c1c(C(c1cccnc1)N1CCOCC1)c(O)c1ccccc12 (centres undefined)	STAT3 activator 133

Compound activity from PubChem.
